# Compound activity as filed in PubChem.
# An excerpt weighted towards active compounds, which were near 2.7% of everything screened.
# mABHD4 FP: inhibitors of mouse ABHD4; inhibition, % at 8.92 µM; AID 720543; Q8VD66; purified mABHD4, FP-Rh probe fluorescence polarization; hit rate 0.54% among 370,000;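 active = inhibition exceeding the mean over every tested compound plus 3 SD, cut at about 30% in these data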;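 note: 0% = plate median of compound wells and 100% = S159A mutant with DMSO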
#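 Test system: mouse ABHD4 enzyme, wild type. Reagent: FP-Rh fluorescent activity-based probe, added after compound pre-incubation. Timing: pre-incubation 45 min, probe exposure 60 min, at 25 °C. Technique: FP readout, ex 525 nm / em 598 nm. Benchmarks: high control S159A mutant with DMSO, low control median of compound wells.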
# HTRA1 inh: blocks human HTRA1 serine peptidase. Q92743. hit rate 0.5% among 340,000. inhibition, % at 5.96 µM. recombinant HTRA1, FP-rhodamine activity-based probe, fluorescence polarization; in the data active = inhibition above about 36%;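 note: 0% = enzyme with DMSO and 100% = wells lacking enzyme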
# SIAE primary: human SIAE inhibition, primary screen; Q9HAT2; SIAE FP-Rh probe binding, fluorescence polarization; inhibition, % at 9.66 µM; hit rate 0.69% among 370,000; AID 1053197;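 active = inhibition above a cutoff: mean of compounds within the control limits plus 3 SD of those, cut at about 17% in these data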;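 note: 0% = plate median of compound wells and 100% = probe without SIAE protein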
# PRMT1 FP inh: inhibitors of human PRMT1; hit rate 1.3% among 370,000; inhibition, % at 2.79 µM; recombinant PRMT1, activity-based probe fluorescence polarization; AID 652257;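 active = inhibition above about 21% made by adding two undisclosed values, limit read from the data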
# Target sequence (Q99873 whole entry, looked up): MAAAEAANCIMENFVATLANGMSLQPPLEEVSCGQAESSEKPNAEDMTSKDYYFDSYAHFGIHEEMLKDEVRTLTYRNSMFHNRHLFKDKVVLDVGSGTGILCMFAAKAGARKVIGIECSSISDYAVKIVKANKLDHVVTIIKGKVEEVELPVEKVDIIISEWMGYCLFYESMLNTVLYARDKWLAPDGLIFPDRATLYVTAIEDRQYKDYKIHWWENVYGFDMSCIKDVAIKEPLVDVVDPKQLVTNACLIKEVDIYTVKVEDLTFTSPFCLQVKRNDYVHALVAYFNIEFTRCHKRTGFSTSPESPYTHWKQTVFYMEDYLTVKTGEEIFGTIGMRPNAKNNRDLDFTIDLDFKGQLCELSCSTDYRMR
# TCR-CD3 inh: blocks the human TCR-CD3 interaction; TAMRA-labeled TCR probe fluorescence, biochemical; inhibition, % at 9.4 µM; hit rate 0.37% among 360,000; AID 651800; in the data active = inhibition above about 19%;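 note: recombinant mutant TCR 2C K166C tagged with TAMRA read by polarization; 0% = receptor in buffer alone and 100% = receptor with positive control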
# PRMT1 inh conf: PRMT1 (human) inhibition, FP confirmation; shares compounds with PRMT1 FP inh; recombinant His-PRMT1, activity-based probe fluorescence polarization; inhibition, % at 2.79 µM; hit rate 42% among 3,300; AID 687036;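 active = mean inhibition across replicates above the hit cutoff derived for the earlier primary screen, cut at about 22% in these data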
# * hit, by the source's call; . = no result shown.
SMILES,mABHD4 FP,HTRA1 inh,SIAE primary,PRMT1 FP inh,TCR-CD3 inh,PRMT1 inh conf
CC1CCN(C2CC(=O)N(c3ccc(Br)cc3Br)C2=O)CC1 (centres undefined),-7,-12,-5,64*,8,16
CCN(CC)S(=O)(=O)c1cccc(-c2n[nH]c(=S)n2/N=C/c2ccc(OC)cc2)c1,5,-6,-2,59*,-7,30*
CCn1cc(C(=O)N2CCCC(C(=O)c3cccc(C(F)(F)F)c3)C2)cn1 (centres undefined),-3,-2,3,4,-1,.
CC(=O)OCC1=C(C(=O)O)N2C(=O)C(NC(=O)c3ccc(COc4cccc(Cl)c4Cl)o3)C2SC1 (centres undefined),-3,-44,-14,37*,10,13
O=C(NC1CCN(Cc2ccccc2)CC1)c1cc(S(=O)(=O)N2CCOCC2)ccc1Cl,10,5,1,113*,2,5
O=S(=O)(c1ccccc1Br)N(Cc1ccccc1)CC(O)COCc1ccccc1 (centres undefined),-18,-36,-5,-1,2,.
CCN(c1ccc(NS(=O)(=O)c2cc(Cl)ccc2Cl)cc1)C(C)C,12,7,-3,32*,-14,12
CCC[C@@H]1C=C(C(=O)OCC)[C@H](c2ccccc2)N1S(=O)(=O)c1ccc(C)cc1,-10,.,6,2,-2,.
Cc1cc(C)c(NC(=O)/C=C\C(=O)O)c(Cl)c1,-3,-2,10,28*,5,11
Cc1ccc(C2=NN=C(NC(=O)C(F)(F)F)SC2)cc1,7,1,2,58*,0,61*
CN1/C(=C\C=Nc2ccc3ccccc3c2)C(C)(C)c2ccccc21,.,-22,.,.,.,.
O=[N+]([O-])c1ccc(N=Nc2ccc(O)cc2O)cc1,25,0,4,4,2,.
Cc1ccc(/C=C/C(=O)N2CCN(S(=O)(=O)c3ccc(C)c(C)c3)CC2)o1,7,-5,6,37*,-6,52*
COc1cc(/C=C/C=C2/CC/C(=C/C=C/c3ccc(O)c(OC)c3)C2=O)ccc1O,2,5,2,54*,4,13
COc1ccc([C@@H]2CC(=O)[C@@H]3CN(S(=O)(=O)c4ccc(C)cc4)[C@H](c4ccccc4)C[C@@H]3N2S(=O)(=O)c2ccccc2)cc1,2,.,-8,4,2,.
O=C1/C(=C/c2ccccc2Cl)SC(=S)N1CCCC(=O)N(CCO)c1ccccc1,-3,-49,4,9,-2,.
Cn1nnnc1SC1CC(=O)N(c2ccccc2)C1=O (centres undefined),0,2,-5,56*,0,75*
CCOc1ccc2[nH]c(=O)c(CN(Cc3ccco3)C(=O)c3ccc(Br)cc3)cc2c1,-8,-23,-5,36*,-19,0
CCN(CC)C(=O)[C@H]1C[C@@H]2[C@H](C[C@@H](c3ccccc3)[C@H]1C)N(c1ccc(F)cc1)C(=O)N2CCCOc1ccccc1,-8,.,-4,-2,-2,.
Cc1ccc(/C=C/C(=O)OCc2nc(N)nc(Nc3ccccc3C)n2)o1,1,-8,-1,34*,6,-6
Nc1c(C(=O)C2CC2)sc2nc(-c3cccs3)cc(C(F)(F)F)c12,1,-6,-3,32*,-5,-1
CC1CCC(C(C)C)C(OCC(O)CNC(C)(C)C)C1 (centres undefined),-3,-10,-2,2,-1,.
C1CSC2(N1)C1CC3CC2CC(C1)C31NCCS1 (centres undefined),8,5,9,63*,4,45*
O=C(Nc1ccc(Cl)cc1)C(Cl)C(=O)c1ccccc1 (centres undefined),-1,-10,0,77*,0,78*
Cc1ccc([N+](=O)[O-])c(NC(=O)COC(=O)C2CC3CCCC(C2)C3=O)c1C (centres undefined),-2,3,-1,-1,-1,.
SMILES,mABHD4 FP,HTRA1 inh,SIAE primary,PRMT1 FP inh,TCR-CD3 inh,PRMT1 inh conf
O=C(CC1SC(=Nc2ccccc2)N(CCO)C1=O)Nc1ccccc1 (centres undefined),1,-2,-3,1,0,.
CN(C)CCC(=O)C(Cc1ccccc1)c1ccccc1 (centres undefined),-3,-12,-4,42*,-9,32*
CCOC(=O)CC(=O)CSc1ncnc2c1nnn2-c1ccc(OC)cc1,6,5,1,62*,4,79*
COc1ccc(OC)c(CN2C(=O)c3ccccc3C2c2nnnn2Cc2ccccc2)c1 (centres undefined),0,.,-2,0,2,.
O=C(c1ccc(NC(=O)C(c2ccccc2)c2ccccc2)cc1)c1ccc(C(=O)O)c(C(=O)O)c1,8,-8,-5,4,-7,.
CC(=O)N1CCN(c2ccc(N3CCN(C(C)=O)[C@@H](C)C3)c(C)c2)[C@@H](C)C1,6,.,8,-1,6,.
CCO[C@H]1OC(C(N)=O)=C[C@@H](c2ccccc2)[C@@H]1CCCO,-2,5,2,73*,7,-5
COc1ccc(OC)c(CN(CC(F)(F)F)S(=O)(=O)c2ccccc2Br)c1,-4,.,-8,-1,0,.
NC(=O)c1ccc(NC(=O)COC(=O)/C=C/c2ccc(Br)o2)cc1,7,-4,-2,36*,11,5
COc1cc(C(=O)NCc2nnc(SCC(=O)Nc3nc4ccccc4s3)o2)cc(OC)c1OC,10,4,-1,65*,-2,5
COC(=O)c1ccccc1NC(=O)CSc1ncccn1,6,2,5,-2,4,.
O=C1S/C(=C\C=C\c2ccco2)C(=O)N1c1ccc(O)cc1,17,-3,1,31*,5,4
O=c1[nH]c2c(s1)C=Nc1ccccc1N2,9,9,-4,69*,3,85*
COC(=O)c1sc(NC(=O)COc2ccc(OC)cc2)nc1C,6,3,-11,-2,3,.
COc1cccc(C2=CC(=O)CC(c3ccco3)C2)c1 (centres undefined),-6,-21,2,31*,-1,3
Fc1ccc(C(c2ccc(F)cc2)N2CCN(C/C=C/c3ccccc3)CC2)cc1,12,-17,0,0,6,.
COc1ccc(C(=O)/C=C/C(=O)N(CC(=O)NC2CCCCC2)Cc2cccs2)c(O)c1,0,-63,-3,38*,2,65*
O=C1CC(N2CCN(c3ccc(O)cc3)CC2)C(=O)N1c1ccc2c(c1)OCO2 (centres undefined),10,4,3,39*,-5,-1
Cc1ccc(C)c(OCC(=O)Nc2cc(NC(=O)COc3cc(C)ccc3C)cc(C(=O)O)c2)c1,-40,-80,-34,8,3,.
CCS(=O)(=O)C1=NN2C(=N)/C(=C\c3ccc(SCc4ccco4)o3)C(=O)N=C2S1,-131,-105,-69,30*,-49,21
COc1ccc(NC(=O)C2c3ccccc3OCC(=O)N2Cc2cccnc2)cc1 (centres undefined),8,.,6,1,9,.
COc1ccc2cc3cc(C(=O)Nc4ccc(F)cc4)sc3nc2c1,-9,.,-7,10,.,.
Fc1cccc(Cc2c(-c3ccccc3)nc3ccc(Br)cn23)c1,-13,.,-7,6,-1,.
Cc1ccc(C(=O)NC(=O)CSc2nncn2C)cc1,0,-1,-1,2,4,.
